Assay [1] has as its system Plasmodium falciparum. In words: (§1) In vitro inhibitory concentration against chloroquine-resistant Plasmodium falciparum K1. In kind it is functional, organism-based. A digest of the protocol:
(§2)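 48 h growth assay in human erythrocytes (2% parasitemia, 0.5% haematocrit) in RPMI 1640 with 25 mM HEPES, 32 mM NaHCO3 and 10% human serum, under 3% O2/4% CO2/93% N2 at 37 °C. DMSO stocks diluted in medium; triplicates. 0.5 μCi [3H]-hypoxanthine added at 24 h, uptake counted 24 h later. IC50 by probit interpolation of log dose–response versus drug-free controls.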

Assay [2] concerns Plasmodium falciparum. Put plainly: In vitro inhibitory concentration against chloroquine-sensitive Plasmodium falciparum HB3. Type of assay: functional, organism-based. A digest of the protocol:
as §2

For assay [3], the species on record is Mus musculus. Put plainly: 50% effective dose against Plasmodium yoelii in mice (Mus musculus). Type of assay: functional.
The species entered for assay [4] is Mus musculus. In words: 90% effective dose against Plasmodium yoelii in mice (Mus musculus). Type of assay: functional.
Assay [5] concerns Mus musculus. In words: 50% effective dose for antimalarial activity (in vivo) against Plasmodium berghei. Type of assay: functional. A digest of the protocol:
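Male Swiss albino mice, 18-22 g, infected ip with 10^7 P. berghei NS parasitized erythrocytes. Dosed ip or orally once daily for 4 days from the day of infection, in methanol/PBS/DMSO (2:5:3 v/v). Parasitemia read the day after the last dose. ED50 (50% suppression versus vehicle controls) taken from a plot of log dose against parasitemia.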

The test system of assay [6] is Plasmodium falciparum. The assay is described as §1. In kind it is functional, organism-based. A digest of the protocol:
as §2
This is another data set of the same source.

The IC50 is the concentration that gives 50% inhibition. Low values mean higher potency, high ones lower potency. The ED50 is the midpoint of the dose-response relation. A higher ED50 goes with weaker potency.

Structures are written as SMILES.

On to `C[C@H]1[C@@H](OCc2cccc(CN3CCN(c4ccc(F)cc4)CC3)c2)O[C@@H]2OC3(C)CCC4[C@H](C)CC[C@@H]1[C@]42OO3` (single isomer, unassigned), for which the half-maximal inhibitory concentration (IC50) in the assay on Plasmodium falciparum [1] and in the assay on Plasmodium falciparum [2] was 12.6 nM in each case.
With `C[C@H]1[C@@H](OCc2cccc(CN3CCN(c4ccc([N+](=O)[O-])cc4)CC3)c2)O[C@@H]2OC3(C)CCC4[C@H](C)CC[C@@H]1[C@]42OO3` (single isomer, unassigned), the IC50 in the assay with Plasmodium falciparum [1] and in the assay on Plasmodium falciparum [2] was 4.3 nM in each case.
For the compound `C[C@H]1[C@@H](CCN2CCN(c3ccc(F)cc3)CC2)O[C@@H]2OC3(C)CCC4[C@H](C)CC[C@@H]1[C@]42OO3` (single isomer, unassigned), it took 5.96 nM to reach half-maximal inhibition in the assay with Plasmodium falciparum [1] (IC50). The ED50 in the assay listed under Mus musculus [3] is less than 10 mg/kg. Also, the ED90 in the assay listed under Mus musculus [4] worked out at 10 mg/kg.
Turning to `C[C@H]1[C@@H](OCc2ccc(CN3CCN(c4ccccc4)CC3)cc2)O[C@@H]2OC3(C)CCC4[C@H](C)CC[C@@H]1[C@]42OO3` (single isomer, unassigned), the 50% inhibitory concentration (IC50) with Plasmodium falciparum [1] was determined as 8.2 nM.
In the assay with Plasmodium falciparum [1], `C[C@H]1[C@@H](CCN2CCN(Cc3ccccc3)CC2)O[C@@H]2OC3(C)CCC4[C@H](C)CC[C@@H]1[C@]42OO3` (single isomer, unassigned) registered a half-inhibitory concentration (IC50) of 4.22 nM. Moreover, the 50% effective dose (ED50) in the assay listed under Mus musculus [3] was less than 10 mg/kg. In the assay listed under Mus musculus [4], this compound came in with an ED90 greater than 10 mg/kg.
As for `C[C@H]1[C@@H](CCN2CCN(c3ccccc3)CC2)O[C@@H]2OC3(C)CCC4[C@H](C)CC[C@@H]1[C@]42OO3` (single isomer, unassigned), the half-maximal inhibitory concentration (IC50) in the assay on Plasmodium falciparum [1] came out at 3.15 nM. Moreover, in the assay listed under Mus musculus [3], the ED50 is less than 10 mg/kg. This compound yielded an ED90 in the assay filed under Mus musculus [4] greater than 10 mg/kg.
`C[C@H]1[C@@H](CCN2CCN(c3cccc(C(F)(F)F)c3)CC2)O[C@@H]2OC3(C)CCC4[C@H](C)CC[C@@H]1[C@]42OO3` (single isomer, unassigned) came in with an IC50 with Plasmodium falciparum [1] of 6.19 nM. Moreover, the median effective dose (ED50) in the assay filed under Mus musculus [3] was less than 10 mg/kg; in the assay on Mus musculus [5], 3.12 mg/kg. Further, the ED90 in the assay listed under Mus musculus [4] is less than 10 mg/kg.
For `C[C@H]1[C@@H](OCc2cccc(CN3CCN(c4ccc(Cl)cc4)CC3)c2)O[C@@H]2OC3(C)CCC4[C@H](C)CC[C@@H]1[C@]42OO3` (single isomer, unassigned), in the assay on Plasmodium falciparum [1], the midpoint of inhibition, the IC50, lay at 13.3 nM. That is a double-digit nanomolar value.
Same read-out and setting: to `C[C@H]1[C@@H](CCN2CCN(c3ccc(Cl)cc3)CC2)O[C@@H]2O[C@]3(C)CC[C@H]4[C@H](C)CC[C@@H]1[C@@]24OO3` belongs 8.16 nM; to `C[C@H]1[C@@H](OCc2cccc(CN3CCN(c4cccc(C(F)(F)F)c4)CC3)c2)O[C@@H]2OC3(C)CCC4[C@H](C)CC[C@@H]1[C@]42OO3` (single isomer, unassigned), 22.5 nM.
As to `C[C@H]1[C@@H](OCc2ccc(CN3CCN(Cc4ccccc4)CC3)cc2)O[C@@H]2O[C@]3(C)CC[C@H]4[C@H](C)CC[C@@H]1[C@@]24OO3`, the IC50 came out at 3.8 nM in the assay on Plasmodium falciparum [1] and 1.8 nM in the assay with Plasmodium falciparum [2].
Turning to `C[C@H]1[C@@H](OCc2ccc(CN3CCN(c4ccc(C(F)(F)F)cc4)CC3)cc2)O[C@@H]2OC3(C)CCC4[C@H](C)CC[C@@H]1[C@]42OO3` (single isomer, unassigned), the half-inhibitory concentration (IC50) stood at 12.5 nM in the assay with Plasmodium falciparum [1] and 8.1 nM in the assay on Plasmodium falciparum [2].
On the same counts, the results for `C[C@H]1[C@@H](OCc2ccc(CN3CCN(c4ccc(F)cc4)CC3)cc2)O[C@@H]2OC3(C)CCC4[C@H](C)CC[C@@H]1[C@]42OO3` (single isomer, unassigned) are 6.3 nM and 2.3 nM.
In turn, `C[C@H]1[C@@H](CCN2CCCCC2)O[C@@H]2OC3(C)CCC4[C@H](C)CC[C@@H]1[C@]42OO3` (single isomer, unassigned) returned an IC50 with Plasmodium falciparum [1] of 4.83 nM.
`C[C@H]1[C@@H](CCN2CCOCC2)O[C@@H]2OC3(C)CCC4[C@H](C)CC[C@@H]1[C@]42OO3` (single isomer, unassigned) came in with a 50% inhibitory concentration (IC50) with Plasmodium falciparum [1] of 4.22 nM. The IC50 values of the last two compounds are within 1.5-fold of each other.
`C[C@H]1[C@H](OC(=O)CCC(=O)[O-])O[C@@H]2O[C@@]3(C)CC[C@H]4[C@H](C)CC[C@@H]1[C@@]24OO3.[Na+]` [SODIUM ARESUNATE] displayed a median effective dose (ED50) in the assay listed under Mus musculus [3] of 1.6 mg/kg. Also, the ED90 in the assay filed under Mus musculus [4] was 100 mg/kg.
In turn, `C[C@H]1[C@@H](OCc2ccc(CN3CCN(c4ccc([N+](=O)[O-])cc4)CC3)cc2)O[C@@H]2OC3(C)CCC4[C@H](C)CC[C@@H]1[C@]42OO3` (single isomer, unassigned) returned an IC50 with Plasmodium falciparum [1] of 138 nM.
`CO[C@H]1O[C@@H]2O[C@@]3(C)CC[C@H]4[C@H](C)CC[C@@H]([C@H]1C)[C@@]24OO3` [ARTEMETHER]: the IC50 in the assay with Plasmodium falciparum [1] amounted to 6.5 nM; with Plasmodium falciparum [6], 7.94 nM; in the assay on Plasmodium falciparum [2], 9.2 nM.
In the assay with Plasmodium falciparum [1], `C[C@H]1[C@@H](CCN2CCN(c3ccc([N+](=O)[O-])cc3)CC2)O[C@@H]2OC3(C)CCC4[C@H](C)CC[C@@H]1[C@]42OO3` (single isomer, unassigned) gave an IC50 of 4.29 nM. For the same compound, the ED50 in the assay filed under Mus musculus [3] was less than 10 mg/kg. Also, the ED90 in the assay listed under Mus musculus [4] was greater than 10 mg/kg.
As to `C[C@H]1[C@@H](OCc2cccc(CN3CCN(c4ccccc4)CC3)c2)O[C@@H]2OC3(C)CCC4[C@H](C)CC[C@@H]1[C@]42OO3` (single isomer, unassigned), the IC50 in the assay on Plasmodium falciparum [1] was 6.6 nM; in the assay with Plasmodium falciparum [2] it was 3.4 nM.
`C[C@@H]1CC[C@H]2[C@@H](C)C(=O)O[C@@H]3O[C@@]4(C)CC[C@@H]1[C@]32OO4` [ARTEMISININ] had a 50% inhibitory concentration (IC50) in the assay on Plasmodium falciparum [1] of 12.5 nM.
The same measure, in the same setting: then `CCCN(CCC)CC[C@H]1O[C@@H]2O[C@]3(C)CC[C@H]4[C@H](C)CC[C@@H]([C@H]1C)[C@@]24OO3`, with 7.51 nM.

The values are drawn from ChEMBL document CHEMBL1135984, “Mechanism-based design of parasite-targeted artemisinin derivatives: synthesis and antimalarial activity of new diamine containing analogues” (J Med Chem, 2002).
